Measurements from ChEMBL document CHEMBL1147338, “Production of an anti-allergic triterpene bryonolic acid, by plant cell cultures” (J Nat Prod, 1993).
Each block holds one compound with its values, some of them ahead of it. The source made the active and inactive calls. The rule behind the calls is not given here.

Assays:
[1] = tested on: Mus musculus; assay: Antiallergic activity in po dosed ddY mouse assessed as inhibition of passive cutaneous anaphylaxis administered 30 mins before egg albumin challenge; assay type: functional; settings: read-out: ID50 (the source's name)
How it was run: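 Passive cutaneous anaphylaxis in mice: ear sensitization with anti-egg-albumin antiserum 48 h before iv egg albumin with Evans Blue; oral dosing 30 min before antigen; ear dye leakage read spectrophotometrically 30 min after challenge.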

[2] = tested on: Mus musculus; assay: Antiallergic activity in ip dosed ddY mouse assessed as inhibition of passive cutaneous anaphylaxis administered 15 mins before egg albumin challenge; assay type: functional; settings: read-out: ID50 (the source's name)
How it was run: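 Passive cutaneous anaphylaxis: anti-egg-albumin antiserum injected into both ears 48 h before iv egg albumin plus Evans Blue. Intraperitoneal dosing 15 min before antigen; dye leakage per ear measured spectrophotometrically after 30 min. ID50 (mg/kg) given as dose giving 50% inhibition.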

[3] = tested on: Mus musculus; assay: Antiallergic activity in ddY mouse assessed as inhibition sheep erythrocytes-induced arthus reaction at 300 mg/kg, po administered 30 mins before induction of arthus reaction; assay type: functional
How it was run: (§1)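 Male ddY mice (4-week-old, 16–18 g) sensitized by iv sheep erythrocytes 19 and 5 days before Arthus reaction, induced by sc sheep erythrocytes into right paw. Oral dosing 30 min before induction; edema scored as right minus left paw thickness, expressed as % inhibition of control.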

[4] = tested on: Mus musculus; assay: Antiallergic activity in ddY mouse assessed as inhibition picryl chloride-induced contact dermatitis at 75 mg/kg, po administered 3 hrs after picryl chloride challenge measured after 24 hrs
[5] = tested on: Mus musculus; assay: Antiallergic activity in ddY mouse assessed as inhibition sheep erythrocytes-induced arthus reaction at 600 mg/kg, po administered 30 mins before induction of arthus reaction; assay type: functional; how it was run: as §1
[6] = tested on: Mus musculus; assay: Antiallergic activity in ddY mouse assessed as inhibition picryl chloride-induced contact dermatitis at 300 mg/kg, po administered 3 hrs after picryl chloride challenge measured after 24 hrs
[7] = tested on: Mus musculus; assay: Acute toxicity in ddY mouse at 4 g/kg, po; assay type: organism-based; settings: in vivo, 4000 mg/kg
How it was run: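 Mice dosed orally at 4 g/kg; lethality recorded as the read-out for acute toxicity.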

[8] = tested on: Mus musculus; assay: Antiallergic activity in ddY mouse assessed as inhibition picryl chloride-induced contact dermatitis at 150 mg/kg, po administered 3 hrs after picryl chloride challenge measured after 24 hrs
[9] = target: T1, Aldo-keto reductase family 1 member D1 (Rattus norvegicus) (UniProt P31210); assay: Inhibition of rat liver 3-ketosteroid 5-beta-reductase
T1 sequence (whole entry): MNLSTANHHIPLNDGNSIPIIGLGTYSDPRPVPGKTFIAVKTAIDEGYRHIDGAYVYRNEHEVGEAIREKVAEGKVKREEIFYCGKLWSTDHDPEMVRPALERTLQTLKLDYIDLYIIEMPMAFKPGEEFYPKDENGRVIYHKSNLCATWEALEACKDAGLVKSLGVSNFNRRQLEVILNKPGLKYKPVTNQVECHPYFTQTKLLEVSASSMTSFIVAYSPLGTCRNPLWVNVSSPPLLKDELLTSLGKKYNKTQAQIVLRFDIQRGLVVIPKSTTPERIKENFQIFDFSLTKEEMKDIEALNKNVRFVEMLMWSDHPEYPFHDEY

[10] = tested on: Mus musculus; assay: Antiallergic activity in ddY mouse assessed as inhibition sheep erythrocytes-induced arthus reaction at 30 mg/kg, po administered 30 mins before induction of arthus reaction; assay type: functional; how it was run: as §1
[11] = tested on: Mus musculus; assay: Antiallergic activity in ddY mouse assessed as inhibition picryl chloride-induced contact dermatitis at 30 mg/kg, po administered 3 hrs after picryl chloride challenge measured after 24 hrs

SMILES: CC1(C)[C@@H](OC(=O)c2ccccc2C(=O)[O-])CC[C@]2(C)C3=C(CC[C@@H]12)[C@@]1(C)CC[C@@]2(C)CC[C@@](C)(COC(=O)c4ccccc4C(=O)[O-])C[C@H]2[C@]1(C)CC3.[K+].[K+]
ED50 [1]: 92.5 mg/kg
ED50 [2]: 41.4 mg/kg

SMILES: CC1(C)[C@@H](OC(=O)CCC(=O)[O-])CC[C@]2(C)C3=C(CC[C@@H]12)[C@@]1(C)CC[C@@]2(C)CC[C@@](C)(C(=O)[O-])C[C@H]2[C@]1(C)CC3.[K+].[K+]
inhibition in vivo at 300 mg/kg [3]: 35.3%
inhibition in vivo at 75 mg/kg [4]: 34%
ED50 [1]: 63.7 mg/kg
inhibition in vivo at 600 mg/kg [5]: 62.4%
inhibition in vivo at 300 mg/kg [6]: 53%
ED50 [2]: 55.3 mg/kg
Activity [7]: Non-toxic
inhibition in vivo at 150 mg/kg [8]: 40.7%

Activity [9]: inactive
SMILES: CC1(C)[C@@H](O)CC[C@]2(C)C3=C(CC[C@@H]12)[C@@]1(C)CC[C@@]2(C)CC[C@@](C)(C(=O)O)C[C@H]2[C@]1(C)CC3 [BRYONOLIC ACID]
ED50 [2]: 376 mg/kg

SMILES: CC1(C)[C@@H](O)CC[C@]2(C)C3=C(CC[C@@H]12)[C@@]1(C)CC[C@@]2(C)CC[C@@](C)(CO)C[C@H]2[C@]1(C)CC3
ED50 [2]: 315 mg/kg

SMILES: COc1ccc(/C=C/C(=O)Nc2ccccc2C(=O)O)cc1OC [TRANILAST]
ED50 [2]: 152 mg/kg

SMILES: CC1(C)[C@@H](OC(=O)c2ccccc2C(=O)[O-])CC[C@]2(C)C3=C(CC[C@@H]12)[C@@]1(C)CC[C@@]2(C)CC[C@@](C)(C(=O)[O-])C[C@H]2[C@]1(C)CC3.[K+].[K+]
ED50 [1]: 172 mg/kg
ED50 [2]: 34.2 mg/kg

SMILES: CC1(C)[C@@H](O)CC[C@]2(C)C3=C(CC[C@@H]12)[C@@]1(C)CC[C@@]2(C)CC[C@@](C)(COC(=O)CCC(=O)[O-])C[C@H]2[C@]1(C)CC3.[K+]
ED50 [2]: > 400 mg/kg

SMILES: CC1(C)[C@@H](OC(=O)CCC(=O)[O-])CC[C@]2(C)C3=C(CC[C@@H]12)[C@@]1(C)CC[C@@]2(C)CC[C@@](C)(COC(=O)CCC(=O)[O-])C[C@H]2[C@]1(C)CC3.[K+].[K+]
ED50 [2]: 52.4 mg/kg

SMILES: C[C@]12C=CC(=O)C=C1CC[C@@H]1[C@@H]2[C@@H](O)C[C@@]2(C)[C@H]1CC[C@]2(O)C(=O)COC(=O)CCC(=O)O [PREDNISOLONE HEMISUCCINATE]
inhibition in vivo at 30 mg/kg [10]: 37.4%
inhibition in vivo at 30 mg/kg [11]: 41%

SMILES: CC1(C)[C@@H](OC(=O)CCC(=O)[O-])CC[C@]2(C)C3=CC[C@@]4(C)[C@@H]5C[C@](C)(C(=O)[O-])CC[C@]5(C)CC[C@]4(C)C3=CC[C@@H]12.[K+].[K+]
ED50 [2]: 92.4 mg/kg

Activity [9]: Active
SMILES: CC1(C)[C@@H](O)CC[C@]2(C)[C@H]3C(=O)C=C4[C@@H]5C[C@@](C)(C(=O)O)CC[C@]5(C)CC[C@@]4(C)[C@]3(C)CC[C@@H]12

SMILES: CC1(C)[C@@H](OC(=O)CCC(=O)[O-])CC[C@]2(C)C3=C(CC[C@@H]12)[C@@]1(C)CC[C@@]2(C)CC[C@@](C)(CO)C[C@H]2[C@]1(C)CC3.[K+]
ED50 [2]: 50.3 mg/kg
